Test results taken from ChEMBL document CHEMBL1921722, “In vitro and in vivo evaluation of select kahalalide F analogs with antitumor and antifungal activities” (Bioorg Med Chem, 2011).
Values after ≈ are worked out from the molar mass of the structure shown.

How the values were obtained:
SR = experiment: Cytotoxicity against human SR cells assessed as cell growth at 800 nM by sulforhodamine B assay relative to control; type: functional; conditions: read-out: Activity
NCI-H522 [1] = experiment: Cytotoxicity against human NCI-H522 cells assessed as cell growth at 800 nM by sulforhodamine B assay relative to control; type: functional; conditions: read-out: Activity
BT-549 [2] = experiment: Cytotoxicity against human BT549 cells by sulforhodamine B assay; type: functional
Procedure, shortened: (§1)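 Run at NCI in the DTP 60-cell-line human tumor panel by standard procedure. Compounds were first screened at a single concentration, then tested at five tenfold-spaced concentrations. GI50 is the concentration reducing treated-cell growth to half that of untreated controls; TGI is the concentration completely halting growth.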

HOP-62 = experiment: Cytotoxicity against human HOP62 cells by sulforhodamine B assay; type: functional
Procedure, shortened: (§2)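 Run by the NCI Developmental Therapeutics Program on its 60-line human tumour cell panel using the standard procedure. Compounds went through a single-concentration prescreen first, and those active by NCI criteria went on to a five-concentration growth-inhibition test. GI50 is the concentration that cuts growth of treated cells to half that of untreated control cells.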

UACC-257 = experiment: Cytotoxicity against human UACC257 cells assessed as cell growth at 8 uM by sulforhodamine B assay relative to control; type: functional; conditions: read-out: Activity
NCI-H522 [3] = experiment: Cytotoxicity against human NCI-H522 cells by sulforhodamine B assay; type: functional
Procedure, shortened: (§3)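 NCI Developmental Therapeutics Program 60-cell-line human tumor panel screen, run at NCI. A single-concentration pre-screen was followed by a five-concentration dose-response in 10-fold steps. GI50 is the concentration that reduces growth of treated cells to half that of untreated control cells. TGI is the concentration that completely halts growth.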

OVCAR-8 = experiment: Cytotoxicity against human OVCAR8 cells assessed as cell growth at 8 uM by sulforhodamine B assay relative to control; type: functional; conditions: read-out: Activity
NCI/ADR-RES = experiment: Cytotoxicity against human NCI/ADR-RES cells assessed as cell growth at 80 uM by sulforhodamine B assay relative to control; type: functional; conditions: read-out: Activity
K562 = experiment: Cytotoxicity against human K562 cells assessed as cell growth at 8 nM by sulforhodamine B assay relative to control; type: functional; conditions: read-out: Activity
UO-31 = experiment: Cytotoxicity against human UO31 cells assessed as cell growth at 80 uM by sulforhodamine B assay relative to control; type: functional; conditions: read-out: Activity
SK-MEL-5 = experiment: Cytotoxicity against human SK-MEL-5 cells assessed as cell growth at 80 nM by sulforhodamine B assay relative to control; type: functional; conditions: read-out: Activity
Hs-578T = experiment: Cytotoxicity against human Hs578T cells assessed as cell growth at 80 nM by sulforhodamine B assay relative to control; type: functional; conditions: read-out: Activity
U-251 = experiment: Cytotoxicity against human U251 cells assessed as cell growth at 80 nM by sulforhodamine B assay relative to control; type: functional; conditions: read-out: Activity
HT-29 = experiment: Cytotoxicity against human HT-29 cells assessed as cell growth at 8 uM by sulforhodamine B assay relative to control; type: functional; conditions: read-out: Activity
TK-10 = experiment: Cytotoxicity against human TK10 cells assessed as cell growth at 80 nM by sulforhodamine B assay relative to control; type: functional; conditions: read-out: Activity
SK-OV-3 = experiment: Cytotoxicity against human SKOV3 cells assessed as cell growth at 8 nM by sulforhodamine B assay relative to control; type: functional; conditions: read-out: Activity
T47D [4] = experiment: Cytotoxicity against human T47D cells assessed as cell growth at 80 uM by sulforhodamine B assay relative to control; type: functional; conditions: read-out: Activity
EKVX [5] = experiment: Cytotoxicity against human EKVX cells by sulforhodamine B assay; type: functional; procedure, shortened: as §2
OVCAR-3 = experiment: Cytotoxicity against human OVCAR3 cells assessed as cell growth at 800 nM by sulforhodamine B assay relative to control; type: functional; conditions: read-out: Activity
786-0 = experiment: Cytotoxicity against human 786-0 cells assessed as cell growth at 80 uM by sulforhodamine B assay relative to control; type: functional; conditions: read-out: Activity; procedure, shortened: as §1
DU-145 = experiment: Cytotoxicity against human DU145 cells assessed as cell growth at 800 nM by sulforhodamine B assay relative to control; type: functional; conditions: read-out: Activity
HCT-116 = experiment: Cytotoxicity against human HCT116 cells assessed as cell growth at 80 uM by sulforhodamine B assay relative to control; type: functional; conditions: read-out: Activity
EKVX [6] = experiment: Cytotoxicity against human EKVX cells assessed as cell growth at 8 nM by sulforhodamine B assay relative to control; type: functional; conditions: read-out: Activity
UACC-62 = experiment: Cytotoxicity against human UACC62 cells assessed as cell growth at 80 nM by sulforhodamine B assay relative to control; type: functional; conditions: read-out: Activity
SK-MEL-2 = experiment: Cytotoxicity against human SK-MEL-2 cells assessed as cell growth at 800 nM by sulforhodamine B assay relative to control; type: functional; conditions: read-out: Activity
MDA-MB-435 = experiment: Cytotoxicity against human MDA-MB-435 cells assessed as cell growth at 80 uM by sulforhodamine B assay relative to control; type: functional; conditions: read-out: Activity
ACHN = experiment: Cytotoxicity against human ACHN cells assessed as cell growth at 8 uM by sulforhodamine B assay relative to control; type: functional; conditions: read-out: Activity; procedure, shortened: as §1
Cryptococcus neoformans = experiment: Antimicrobial activity against Cryptococcus neoformans ATCC 90113 by CLSI method; type: functional, organism-based
OVCAR-4 [7] = experiment: Cytotoxicity against human OVCAR4 cells assessed as cell growth at 80 uM by sulforhodamine B assay relative to control; type: functional; conditions: read-out: Activity
T47D [8] = experiment: Cytotoxicity against human T47D cells assessed as cell growth at 800 nM by sulforhodamine B assay relative to control; type: functional; conditions: read-out: Activity
COLO 205 [9] = experiment: Cytotoxicity against human COLO205 cells by sulforhodamine B assay; type: functional; procedure, shortened: as §1
BT-549 [10] = experiment: Cytotoxicity against human BT549 cells assessed as cell growth at 80 nM by sulforhodamine B assay relative to control; type: functional; conditions: read-out: Activity; procedure, shortened: as §1
OVCAR-4 [11] = experiment: Cytotoxicity against human OVCAR4 cells assessed as cell growth at 8 nM by sulforhodamine B assay relative to control; type: functional; conditions: read-out: Activity
NCI-H23 = experiment: Cytotoxicity against human NCI-H23 cells assessed as cell growth at 8 uM by sulforhodamine B assay relative to control; type: functional; conditions: read-out: Activity
COLO 205 [12] = experiment: Cytotoxicity against human COLO205 cells assessed as cell growth at 800 nM by sulforhodamine B assay relative to control; type: functional; conditions: read-out: Activity; procedure, shortened: as §1
SNB-75 = experiment: Cytotoxicity against human SNB75 cells by sulforhodamine B assay; type: functional; procedure, shortened: as §3
Malme-3M = experiment: Cytotoxicity against human MALME-3M cells assessed as cell growth at 80 nM by sulforhodamine B assay relative to control; type: functional; conditions: read-out: Activity
OVCAR-4 [13] = experiment: Cytotoxicity against human OVCAR4 cells assessed as cell growth at 800 nM by sulforhodamine B assay relative to control; type: functional; conditions: read-out: Activity
T47D [14] = experiment: Cytotoxicity against human T47D cells by sulforhodamine B assay; type: functional; procedure, shortened: as §3

Structure (SMILES): C/C=C1\NC(=O)[C@H](Cc2ccccc2)NC(=O)[C@@H](C(C)C)NC(=O)[C@@H]([C@@H](C)CC)NC(=O)[C@H](NC(=O)[C@H](NC(=O)[C@H](CCCNCc2ccc(N3CCOCC3)cc2)NC(=O)[C@H]2CCCN2C(=O)[C@H](NC(=O)[C@@H](NC(=O)[C@@H](NC(=O)[C@H](NC(=O)CCCC(C)C)C(C)C)[C@@H](C)O)C(C)C)C(C)C)[C@@H](C)CC)[C@@H](C)OC(=O)[C@H](C(C)C)NC1=O
- growth at 0.8 µM (SR): 103%
- growth at 0.8 µM (NCI-H522 [1]): 101%
- GI50 (BT-549 [2]): 1350 nM
- TGI (BT-549 [2]; read-out: pTGI (converted)): 2820 nM
- GI50 (HOP-62): 1410 nM
- LC50 (HOP-62): 5750 nM
- TGI (HOP-62; read-out: pTGI (converted)): 2820 nM
- growth at 8 µM (UACC-257): -76%
- GI50 (NCI-H522 [3]): 5010 nM
- LC50 (NCI-H522 [3]): > 75900 nM
- TGI (NCI-H522 [3]; read-out: pTGI (converted)): 33100 nM
- growth at 8 µM (OVCAR-8): -34%
- growth at 80 µM (NCI/ADR-RES): -58%
- growth at 0.008 µM (K562): 103%
- growth at 80 µM (UO-31): -28%
- growth at 0.08 µM (SK-MEL-5): 101%
- growth at 0.08 µM (Hs-578T): 101%
- growth at 0.08 µM (U-251): 103%
- growth at 8 µM (HT-29): -68%
- growth at 0.08 µM (TK-10): 96%
- growth at 0.008 µM (SK-OV-3): 107%
- growth at 80 µM (T47D [4]): -7%
- GI50 (EKVX [5]): 776 nM
- TGI (EKVX [5]; read-out: pTGI (converted)): 1910 nM
- growth at 0.8 µM (OVCAR-3): 46%
- growth at 80 µM (786-0): -66%
- growth at 0.8 µM (DU-145): -77%
- growth at 80 µM (HCT-116): -58%
- growth at 0.008 µM (EKVX [6]): 102%
- growth at 0.08 µM (UACC-62): 103%
- growth at 0.8 µM (SK-MEL-2): 105%
- growth at 80 µM (MDA-MB-435): -9%
- growth at 8 µM (ACHN): -84%
- IC50 (Cryptococcus neoformans): 1730 nM
- MFC (Cryptococcus neoformans): 10 µM (≈ 16.5 µg/mL)
- MIC (Cryptococcus neoformans): 5 µM (≈ 8.27 µg/mL)
- growth at 80 µM (OVCAR-4 [7]): -15%
- growth at 0.8 µM (T47D [8]): -23%
- GI50 (COLO 205 [9]; read-out: GI50): 152 nM
- GI50 (COLO 205 [9]; read-out: pGI50 (converted)): 151 nM
- growth at 0.08 µM (BT-549 [10]): 95%
- growth at 0.008 µM (OVCAR-4 [11]): 103%
- growth at 8 µM (NCI-H23): -63%
- growth at 0.8 µM (COLO 205 [12]): -52%
- GI50 (SNB-75; read-out: GI50): 808 nM
- TGI (SNB-75; read-out: TGI): 1900 nM
- GI50 (SNB-75; read-out: pGI50 (converted)): 813 nM
- TGI (SNB-75; read-out: pTGI (converted)): 1910 nM
- growth at 0.08 µM (Malme-3M): 112%
- growth at 0.8 µM (OVCAR-4 [13]): 79%
- GI50 (T47D [14]; read-out: GI50): 167 nM
- TGI (T47D [14]; read-out: TGI): 466 nM
- GI50 (T47D [14]; read-out: pGI50 (converted)): 166 nM
- TGI (T47D [14]; read-out: pTGI (converted)): 468 nM
